Test results as given in ChEMBL document CHEMBL1158037, “Taraxasterane- and ursane-type triterpenes from Nerium oleander and their biological activities” (J Nat Prod, 2006).

Assays:
A549 [1] = experiment: Antiinflammatory activity in human A549 cells assessed as inhibition of ICAM1 induction pretreated for 1 hr before IL1alpha challenge and incubated for 6 hrs in presence of IL1alpha; type: functional, cell-based
Procedure, shortened: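 A549 cells (human lung carcinoma, used as endothelial model) exposed to a range of compound concentrations for 1 h, then IL-1α added and culture continued 6 h. ICAM-1 measured by primary and secondary antibodies plus enzyme substrate, absorbance at 415 nm. Triplicate cultures; IC50 reported.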

WI-38 VA13 = experiment: Cytotoxicity against human VA-13 cells by WST-8 assay; type: functional, cell-based
Procedure, shortened: (§1)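 Growth inhibition of WI-38, VA-13 and HepG2 cells, with Taxol and ADM as positive controls; IC50 taken as concentration giving 50% growth inhibition.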

[2] = Cytotoxicity against human WI38 cells by WST-8 assay; type: cell-based; conditions: WI-38; procedure, shortened: as §1
[3] = Cytotoxicity against human Hep G2 by WST-8 assay; type: functional; conditions: HepG2; procedure, shortened: as §1
A549 [4] = experiment: Cytotoxicity against human A549 cells after 24 hrs by MTT assay; type: functional, cell-based; conditions: A549, 24 h
Procedure, shortened: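 A549 cells incubated 24 h with serial dilutions of compound; viability (%) by MTT used to derive IC50. Triplicate cultures.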

Row | Structure (SMILES) | IC50 (A549 [1]) | IC50 (WI-38 VA13) | IC50 [2] | IC50 [3] | IC50 (A549 [4])
1 | C[C@H]1[C@H](C)CC[C@]2(C=O)CC[C@]3(C)C(=CC[C@@H]4[C@@]5(C)CC[C@H](O)C(C)(C)[C@@H]5CC[C@]43C)[C@H]12 | 158 µM | 85.4 µM | 94.7 µM | 99 µM | 205 µM
2 | C[C@H]1[C@H](C)CC[C@]2(O)CC[C@]3(C)C(=CC[C@@H]4[C@@]5(C)CC[C@H](O)C(C)(C)[C@@H]5CC[C@]43C)[C@H]12 | > 316 µM | 108 µM | 20.1 µM | 21.1 µM | > 316 µM
3 | CO[C@H]1O[C@@]2(C)CC[C@@]13CC[C@]1(C)[C@H](CC[C@@H]4[C@@]5(C)CC[C@H](O)C(C)(C)[C@@H]5CC[C@]41C)[C@H]3[C@@H]2C | 80 µM | 11.7 µM | 11.8 µM | 10.3 µM | 76 µM
4 | C[C@H]1[C@@H]2[C@H]3CC[C@@H]4[C@@]5(C)CC[C@H](O)C(C)(C)[C@@H]5CC[C@@]4(C)[C@]3(C)CC[C@@]23C=C[C@]1(C)OC3 | > 316 µM | 111 µM | 83.8 µM | 155 µM | > 316 µM
